The record followed here is ChEMBL document CHEMBL2406995, “Cytotoxic indole alkaloids from Tabernaemontana divaricata” (J Nat Prod, 2013).

As usually defined, the IC50 is the concentration at which inhibition is half-maximal. Read a high IC50 as weaker potency.

Type in all cases: functional, cell-based
Test [1] can be described thus: Cytotoxicity against human […] cells after 48 hrs by MTT assay. In short, it runs like this:
(§1)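 Adherent cells grown in RPMI1640 or DMEM plus 10% FBS at 37 °C, 5% CO2. They were seeded in 96-well plates and left 12 h to adhere before dosing. MTT viability was used to plot growth curves, and IC50 was calculated by Reed and Muench's method.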

The subject of another test is A549. The test is described as follows: Cytotoxicity against human A549 cells after 48 hrs by MTT assay. Conditions: A549, 48 h. A digest of the protocol:
as §1
In general terms: Tetrazolium assays rely on reduction of a dye to a coloured formazan, in cell work by metabolically active cells.

Another test concerns SW480. As to the kind of experiment: Cytotoxicity against human SW480 cells after 48 hrs by MTT assay. The conditions noted are these: SW480, 48 h. A digest of the protocol:
as §1

For a further test, the system named is HL-60. As to the kind of experiment: Cytotoxicity against human HL60 cells after 48 hrs by MTT assay. Conditions: HL-60, 48 h. A digest of the protocol: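 Suspension (leukemia) cells seeded just before drug addition at an initial density of 1 × 10^5 cells/mL. They were grown in RPMI1640 or DMEM with 10% FBS, 5% CO2, 37 °C. Cells were exposed for 48 h to […], 0.32, 1.6, 8 and 40 μM in triplicate, with cisplatin as positive control. Viability was read by MTT and IC50 was derived by Reed and Muench's method.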

For another test, the system named is MCF7. The test is described as follows: Cytotoxicity against human MCF7 cells after 48 hrs by MTT assay. The conditions noted are these: MCF7, 48 h. A digest of the protocol: as §1

Take `CC[C@H]1C[C@@H]2CN3CCc4c([nH]c5c([C@H]6C[C@H]7[C@]8(C(=O)OC)CO[C@H](N(C)[C@H]8Cc8c6[nH]c6ccccc86)[C@@]76O[C@@H]6C)c(OC)ccc45)[C@](C(=O)OC)(C2)[C@H]13`: the IC50 in test [1] is 3.41 µM; with A549, 3.52 µM; in the test with SW480, 2.59 µM; with HL-60 it was 0.79 µM; in the test on MCF7, 3.1 µM.

Regarding `CC[C@H]1C[C@H]2C[C@H]3c4[nH]c5ccc(OC)cc5c4CCN([C@@H]13)[C@@H]2CC(C)=O`, the IC50 came to 14.8 µM in test [1]; 28.5 µM with A549; 13 µM in the test with SW480; 3.88 µM with HL-60; 13.2 µM with MCF7.

Consider `C/C=C1/CN(C)[C@H]2Cc3c([nH]c4ccccc34)[C@H](c3cc4[nH]c5c(c4cc3OC)CCN3C[C@H]4C[C@H](CC)[C@H]3[C@@]5(C(=O)OC)C4)C[C@H]1[C@]2(CO)C(=O)OC`, for which the half-maximal inhibitory concentration (IC50) in test [1] was 9.86 µM; in the test on A549, 16.5 µM; in the test with SW480, 16.5 µM; with HL-60, 2.35 µM; with MCF7 it was 13.3 µM.

Turning to `C/C=C1/CN(C)[C@H]2Cc3c([nH]c4ccccc34)[C@H](c3cc4[nH]c5c(c4cc3OC)CCN3C[C@H]4C[C@H](CC)[C@H]3[C@H]5C4)C[C@H]1[C@]2(CO)C(=O)OC`, the half-inhibitory concentration (IC50) in test [1] turned out to be 14.8 µM; with A549 it was 28.5 µM; with SW480, 13 µM; in the test with HL-60, 3.88 µM; in the test with MCF7, 13.2 µM.

As to `C/C=C1/CN(C)[C@H]2Cc3c([nH]c4ccccc34)[C@H](c3cc4c5c([nH]c4cc3OC)[C@]3(C(=O)OC)C[C@@H]4C[C@H](CC)[C@@H]3N(CC5)C4)C[C@H]1[C@]2(CO)C(=O)OC`, the half-inhibitory concentration (IC50) in test [1] was 12.3 µM; in the test with A549, 14.8 µM; with SW480, 13.4 µM; with HL-60 it was 2.68 µM; in the test with MCF7 it was 12.6 µM.

As to `C/C=C1/CN(C)[C@H]2Cc3c([nH]c4ccccc34)[C@@H](c3c(O)ccc4c5c([nH]c34)[C@]3(C(=O)OC)C[C@H]4C[C@H](CC)[C@@H]3N(CC5)C4)C[C@@H]1[C@]2(CO)C(=O)OC`, the 50% inhibitory concentration (IC50) in test [1] is 3.75 µM; in the test with A549 it was 9.4 µM; with SW480 it was 2.72 µM; with HL-60, 2.9 µM; in the test on MCF7, 3.02 µM.

In the case of `CC[C@@]12CC[C@@H]3N(C)c4ccc([C@@H]5[C@H]6O[C@H]6[C@@]6(CC)CC(C(=O)OC)=C7Nc8c(cc(O)c(OC)c8OC)[C@@]78CCN5[C@@H]68)cc4[C@@]34CCN(C[C@H]3O[C@H]31)[C@@H]24` [CONOFOLINE], the IC50 was 10.3 µM in test [1]; 10.3 µM in the test on A549; 13.7 µM in the test with SW480; 0.8 µM in the test with HL-60; 14 µM with MCF7.

For `CC[C@@]12CC(C(=O)OC)=C3Nc4cc5c(cc4[C@@]34CCN(C[C@H]3O[C@H]31)[C@@H]24)[C@@H]1[C@H](O5)[C@@H](O)[C@@]2(CC)CC(C(=O)OC)=C3Nc4c(cc(O)c(OC)c4OC)[C@@]34CCN1[C@@H]24` [CONOPHYLLINE], the concentration for half-maximal inhibition (IC50) in test [1] amounted to 0.35 µM; in the test with A549, 0.21 µM; with SW480, 1.49 µM; in the test with HL-60 it was 0.17 µM; in the test with MCF7, 1.02 µM.
